From PMC10330775 (Experimental cell research, 2023)

Target: T1, RsTSPO WT (Cereibacter sphaeroides, UniProt Q9RFC8)
T1 sequence (Q9RFC8 1-158): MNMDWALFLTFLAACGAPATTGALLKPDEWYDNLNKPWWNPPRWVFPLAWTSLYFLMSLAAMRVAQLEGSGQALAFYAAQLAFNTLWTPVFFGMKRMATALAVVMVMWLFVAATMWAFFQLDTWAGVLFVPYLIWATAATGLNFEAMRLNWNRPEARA
Assay: tryptophan fluorescence quenching titration, Hill fit
Format: binding
In short: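 Purified wild-type Rhodobacter sphaeroides TSPO, 2.5 uM in 20mM Tris pH 8.0, 150mM NaCl, 0.20% DM, 2mM TCEP, titrated at room temperature with increasing amounts of test compound in DMSO. Emission scanned 290–400 nm, excitation 285 nm. Ligand, buffer and solvent absorption/emission controls run. Kd from Hill-equation fit of the quenching curve.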

Structure (SMILES): Nc1ccccc1C(=O)C[C@H](N)C(=O)O [Kynurenine]
- Kd: 172 ± 11 µM
